{"source": "ChEMBL document CHEMBL2375260", "about": "“Antifungal agents from Pseudallescheria boydii SNB-CN73 isolated from a Nasutitermes sp. termite” (J Nat Prod, 2013)", "key": {"[1]": {"test": "Selectivity index, ratio of IC50 for human MDA435 cells to MIC for Candida albicans ATCC 10231", "assay_type": "functional", "how_it_was_run": "(§1)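 Selectivity index is calculated as SI = IC50/MIC. IC50 is the cytotoxicity measured in MDA435 cells (melanoma, previously described as mammary carcinoma). MIC is the EUCAST reference-protocol value for the given microbial strain.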"}, "[2]": {"test": "Selectivity index, ratio of IC50 for human MDA435 cells to MIC for Escherichia coli ATCC 25922", "assay_type": "functional", "how_it_was_run": "as §1"}, "[3]": {"test": "Selectivity index, ratio of IC50 for human MDA435 cells to MIC for Aspergillus fumigatus SNB-AF1", "assay_type": "functional", "how_it_was_run": "as §1"}, "[4]": {"test": "Selectivity index, ratio of IC50 for human MDA435 cells to MIC for Candida parapsilosis ATCC 22019", "assay_type": "functional", "how_it_was_run": "as §1"}, "[5]": {"system": "Aspergillus fumigatus", "test": "Antifungal activity against Aspergillus fumigatus SNB-AF1 assessed as growth inhibition after 24 hrs by […]", "assay_type": "functional", "conditions": "SNB-AF1, 24 h"}, "[6]": {"system": "KB", "test": "Cytotoxicity against human KB cells assessed as growth inhibition", "assay_type": "functional, cell-based"}, "[7]": {"test": "Selectivity index, ratio of IC50 for human MDA435 cells to MIC for Staphylococcus aureus ATCC 29213", "assay_type": "functional", "how_it_was_run": "as §1"}, "[8]": {"system": "Candida albicans", "test": "Antifungal activity against Candida albicans ATCC 10231 assessed as growth inhibition after 18 hrs by […]", "assay_type": "functional", "conditions": "ATCC 10231, 18 h"}, "[9]": {"system": "Trichophyton rubrum", "test": "Antifungal activity against Trichophyton rubrum SNB-TR1 assessed as growth inhibition after 5 days by […]", "assay_type": "functional", "conditions": "SNB-TR1, 120 h"}, "[10]": {"system": "Candida parapsilosis", "test": "Antifungal activity against Candida parapsilosis ATCC 22019 assessed as growth inhibition after 18 hrs by […]", "assay_type": "functional", "conditions": "Lodderomyces parapsilosis, ATCC 22019, 18 h"}, "[11]": {"system": "Staphylococcus aureus", "test": "Antibacterial activity against Staphylococcus aureus ATCC 29213 assessed as growth inhibition after 24 hrs by […]", "assay_type": "functional", "conditions": "ATCC 29213, 24 h"}, "[12]": {"test": "Cytotoxicity against human MDA435 cells assessed as growth inhibition", "assay_type": "functional, cell-based", "conditions": "MDA-MB-435"}, "[13]": {"test": "Selectivity index, ratio of IC50 for human MDA435 cells to MIC for Trichophyton rubrum SNB-TR1", "assay_type": "functional", "how_it_was_run": "as §1"}, "[14]": {"system": "Escherichia coli", "test": "Antibacterial activity against Escherichia coli ATCC 25922 assessed as growth inhibition after 24 hrs by […]", "assay_type": "functional"}, "[15]": {"system": "MCF7", "test": "Cytotoxicity against human MCF7 cells assessed as inhibition of FBS-induced cellular growth", "assay_type": "functional, cell-based"}, "[16]": {"system": "MCF7", "test": "Cytotoxicity against human MCF7 cells assessed as inhibition of IGF1-induced cellular growth", "assay_type": "functional, cell-based"}}, "data": [{"molecule": "CC[C@@H](C)C[C@@H](C)/C=C/CC[C@@H](O)[C@H](Cc1ccc(O)cc1)N(C)C.O=CO", "values": [{"measurement": "Selectivity Index", "setting": "[1]", "value": 6.1}, {"measurement": "Selectivity Index", "setting": "[2]", "value": 0.8}, {"measurement": "Selectivity Index", "setting": "[3]", "value": 0.8}, {"measurement": "Selectivity Index", "setting": "[4]", "value": 0.8}, {"measurement": "MIC", "setting": "[5]", "value": 32, "unit": "µg/mL"}, {"measurement": "IC50", "setting": "[6]", "value": 16, "unit": "µg/mL"}, {"measurement": "Selectivity Index", "setting": "[7]", "value": 1.5}, {"measurement": "MIC", "setting": "[8]", "value": 4, "unit": "µg/mL"}, {"measurement": "MIC", "setting": "[9]", "value": 4, "unit": "µg/mL"}, {"measurement": "MIC", "setting": "[10]", "value": 32, "unit": "µg/mL"}, {"measurement": "MIC", "setting": "[11]", "value": 16, "unit": "µg/mL"}, {"measurement": "IC50", "setting": "[12]", "value": 24.3, "unit": "µg/mL"}, {"measurement": "Selectivity Index", "setting": "[13]", "value": 6.1}, {"measurement": "MIC", "setting": "[14]; ATCC 25922, 24 h", "value": 32, "unit": "µg/mL"}]}, {"molecule": "OC(Cn1cncn1)(Cn1cncn1)c1ccc(F)cc1F", "note": "[FLUCONAZOLE]", "values": [{"measurement": "MIC", "setting": "[8]", "value": 4, "unit": "µg/mL"}, {"measurement": "MIC", "setting": "[10]", "value": 4, "unit": "µg/mL"}]}, {"molecule": "CC[C@@H](C)C[C@@H](C)/C=C/CC[C@@H](O)[C@H](Cc1ccc(O)cc1)NC.O=CO", "note": "[TYROSCHERIN FORMATE]", "values": [{"measurement": "Selectivity Index", "setting": "[1]", "value": 10}, {"measurement": "Selectivity Index", "setting": "[2]", "value": 1.3}, {"measurement": "Selectivity Index", "setting": "[3]", "value": 1.3}, {"measurement": "Selectivity Index", "setting": "[4]", "value": 1.3}, {"measurement": "MIC", "setting": "[5]", "value": 16, "unit": "µg/mL"}, {"measurement": "IC50", "setting": "[6]", "value": 8.6, "unit": "µg/mL"}, {"measurement": "Selectivity Index", "setting": "[7]", "value": 2.5}, {"measurement": "MIC", "setting": "[8]", "value": 2, "unit": "µg/mL"}, {"measurement": "MIC", "setting": "[9]", "value": 2, "unit": "µg/mL"}, {"measurement": "MIC", "setting": "[10]", "value": 16, "unit": "µg/mL"}, {"measurement": "MIC", "setting": "[11]", "value": 8, "unit": "µg/mL"}, {"measurement": "IC50", "setting": "[12]", "value": 20, "unit": "µg/mL"}, {"measurement": "Selectivity Index", "setting": "[13]", "value": 10}, {"measurement": "MIC", "setting": "[14]; ATCC 25922, 24 h", "value": 16, "unit": "µg/mL"}]}, {"molecule": "CCC(C)n1ncn(-c2ccc(N3CCN(c4ccc(OCC5COC(Cn6cncn6)(c6ccc(Cl)cc6Cl)O5)cc4)CC3)cc2)c1=O", "note": "(stereo unspecified) [ITRACONAZOLE]", "values": [{"measurement": "MIC", "setting": "[5]", "value": 0.5, "unit": "µg/mL"}, {"measurement": "MIC", "setting": "[9]", "value": 0.25, "unit": "µg/mL"}]}, {"molecule": "GENTAMICIN", "values": [{"measurement": "MIC", "setting": "[14]", "value": 8, "unit": "µg/mL"}]}, {"molecule": "CC[C@@H](C)C[C@@H](C)/C=C/CC[C@@H](O)[C@H](Cc1ccc(O)cc1)NC", "note": "[TYROSCHERIN 8]", "values": [{"measurement": "IC50", "setting": "[15]", "value": 6.2, "unit": "µM"}, {"measurement": "IC50", "setting": "[16]", "value": 0.03, "unit": "µM"}]}, {"molecule": "Cc1onc(-c2ccccc2)c1C(=O)N[C@@H]1C(=O)N2[C@@H]1SC(C)(C)[C@@H]2C(=O)O", "note": "[OXACILLIN]", "values": [{"measurement": "MIC", "setting": "[11]", "value": 0.5, "unit": "µg/mL"}]}]}
